STEP block: STEP (human) phosphatase inhibition; P54829; recombinant STEP, OMFP fluorogenic substrate, fluorescence; inhibition, % at 20 µM; hit rate 0.25% among 360,000; AID 588621;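 active means inhibition at 20 µM, scaled per plate between control wells, above about 37%, limit read from the data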;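 further: 0% = DMSO with enzyme and substrate and 100% = substrate only without enzyme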
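Assay system: isolated STEP enzyme / Timing: 20 min at room temperature, dark / Doses: 20 µM, 1% DMSO / Technique: fluorescence intensity, excitation 480 nm, emission 540 nm / Reagent: fluorogenic phosphatase substrate OMFP at 25 µM final / Measure: percent inhibition scaled to no-enzyme and uninhibited-enzyme controls, plate-pattern corrected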
DNMT1 block: blocks human DNA methyltransferase DNMT1. P26358. DNMT1 molecular beacon, Hinp1I cleavage, fluorescence. inhibition (reported as % activation of signal), % at 10 µM. hit rate 0.83% among 360,000; in the data active means inhibition above about 50%
Target sequence (P26358 504-1616 limits assumed): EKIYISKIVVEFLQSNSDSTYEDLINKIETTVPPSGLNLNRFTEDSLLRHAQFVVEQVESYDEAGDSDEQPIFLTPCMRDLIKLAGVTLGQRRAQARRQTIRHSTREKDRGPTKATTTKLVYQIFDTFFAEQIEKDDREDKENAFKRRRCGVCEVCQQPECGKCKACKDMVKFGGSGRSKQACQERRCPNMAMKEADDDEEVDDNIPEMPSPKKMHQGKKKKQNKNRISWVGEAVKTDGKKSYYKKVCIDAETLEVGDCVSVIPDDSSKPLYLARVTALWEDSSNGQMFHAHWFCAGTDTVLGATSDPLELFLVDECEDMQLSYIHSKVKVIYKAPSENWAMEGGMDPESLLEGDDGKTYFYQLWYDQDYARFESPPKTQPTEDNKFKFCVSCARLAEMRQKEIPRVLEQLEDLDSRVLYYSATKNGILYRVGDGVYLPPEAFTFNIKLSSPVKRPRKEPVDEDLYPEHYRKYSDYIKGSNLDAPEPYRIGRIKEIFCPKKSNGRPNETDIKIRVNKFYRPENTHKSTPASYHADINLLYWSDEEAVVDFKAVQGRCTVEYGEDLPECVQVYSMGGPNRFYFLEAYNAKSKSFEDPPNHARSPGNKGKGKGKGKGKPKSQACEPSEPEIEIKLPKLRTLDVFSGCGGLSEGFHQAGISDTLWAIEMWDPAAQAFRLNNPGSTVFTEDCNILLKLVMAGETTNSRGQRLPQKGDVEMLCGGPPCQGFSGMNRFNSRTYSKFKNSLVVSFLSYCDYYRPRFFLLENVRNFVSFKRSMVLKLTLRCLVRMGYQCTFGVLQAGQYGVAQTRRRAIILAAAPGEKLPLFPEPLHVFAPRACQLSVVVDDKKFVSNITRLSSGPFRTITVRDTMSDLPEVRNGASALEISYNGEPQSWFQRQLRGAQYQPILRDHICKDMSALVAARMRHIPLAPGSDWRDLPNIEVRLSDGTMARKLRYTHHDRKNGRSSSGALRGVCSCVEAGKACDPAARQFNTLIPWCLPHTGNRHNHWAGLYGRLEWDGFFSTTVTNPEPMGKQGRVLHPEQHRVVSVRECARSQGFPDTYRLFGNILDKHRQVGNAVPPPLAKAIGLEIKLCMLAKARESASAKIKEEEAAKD
SUMO1 PPI mod: alters human SUMO1 binding to SIM partners. P63165. SUMO1 binding to a labelled peptide, TR-FRET, 1 h. inhibition, % at 20 µM. hit rate 0.33% among 360,000; in the data active means inhibition above about 37%
Scp1 inh: inhibitors of human Scp-1 phosphatase; inhibition, % at 20 µM; hit rate 0.88% among 340,000; Q9GZU7; Recombinant Scp1, phosphopeptide, malachite green phosphate absorbance;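 active means inhibition above about 50% at 20 µM, limit read from the data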;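 further: plate controls were DMSO wells with enzyme for no effect and wells lacking enzyme for full effect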
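assay system = SCP-1 phosphatase catalytic domain, residues 76-261 | buffer or medium = 50 mM Tris acetate pH 5.5, 0.005% Tween-20, 10 mM MgCl2 | incubation = enzyme reaction 45 min at room temperature, colour 5 min, stabilisation 30 min | signal = Phosphate-binding colour reagent, absorbance read at 630 nm | measure = % inhibition at 20 µM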
LMPTP block: blocks human LMPTP phosphatase; P24666; recombinant LMPTP-A, OMFP fluorogenic substrate, fluorescence intensity; inhibition, % at 20 µM; hit rate 0.22% among 360,000; AID 651560;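 active means compounds that cut the enzyme signal by at least half of the control window in the single-dose screen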;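 further: plate controls were DMSO wells with enzyme plus substrate for no effect and substrate without enzyme for full effect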
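Assay system: LMPTP-A enzyme. Input: 0.625 nM LMPTP-A final. Probe or stimulus: 400 µM OMFP. Compound dosing: single 20 µM dose. Schedule: 50 min dark incubation at room temperature. Detection: fluorescence intensity of OMFP turnover product. Read-out: percent inhibition versus substrate-only and uninhibited controls. Benchmarks: no-enzyme low control, uninhibited high control.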
DNMT1 interf DR: counter-screen for DNMT1 inhibitors: spectral interference, dose response; 200 tested, under 10 active; molecular beacon fluorescence; IC50, µM; shares compounds with DNMT1 block; call rule not given here
DNMT1 confirm: DNMT1 inhibition confirmation, single concentration. shares compounds with DNMT1 block. hit rate 8% among 2,300. DNMT1 molecular beacon HinP1I cleavage, fluorescence. inhibition, % at 10 µM;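 active means average inhibition of at least 30% in the single-concentration confirmation test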
Beacon interf: beacon fluorescence artifact counter-screen | DNMT1 molecular beacon spectral interference counterscreen, fluorescence 485/520 | AID 602387 | activation (fluorescence interference), % at 10 µM | hit rate 1% among 2,300 | shares compounds with DNMT1 block;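 active means activation of at least 30% at 10 µM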;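 further: DNMT1 catalytic domain with a HinP1I cleavage step and a FAM/dabcyl DNA beacon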
* = called active by the depositor; · = no result given. An excerpt weighted towards active compounds, which were near 1.7% of everything screened.

SMILES	STEP block	DNMT1 block	SUMO1 PPI mod	Scp1 inh	LMPTP block	DNMT1 confirm	Beacon interf	others
N#Cc1cnn(Cc2ccccc2)c1N	-1.8	71.5*	2.8	-8.5	-4.6	2.0	2.6
CC(=O)OC(C(=O)NC1CCCCC1)c1ccc(Cl)c(Cl)c1 (stereo not drawn)	1.3	-2.1	-0.1	-2.2	-0.7	·	·
CCOc1ccc(N2CC(C(=O)Nc3cccc(S(=O)(=O)N4CCCCC4)c3)CC2=O)cc1 (stereo not drawn)	-1.2	-4.6	3.9	-6.0	1.0	·	·
CCOc1cc(C#N)ccc1OCC(=O)NNC(=O)CC1CCS(=O)(=O)C1 (stereo not drawn)	2.9	76.7*	1.0	-7.6	-0.3	-0.1	4.2
CC1(C(=O)Nc2ccc3ccccc3c2)CCC(=O)N1C1CC1 (stereo not drawn)	-3.1	3.8	2.9	·	-1.0	·	·
CCOC(=O)c1ccc(CNS(=O)(=O)c2c(C)ccc3nsnc23)o1	-0.1	69.2*	-20.8	0.8	-0.9	4.1	4.2
COc1cc(NC(=S)NCCCN2CCOCC2)c(OC)cc1Cl	-0.8	0.1	4.1	-3.7	-4.1	·	·
COc1ccc2cc(OCC(=O)NNC(=O)Nc3ccc(C(C)=O)cc3)ccc2c1	5.7	71.9*	-17.7	0.1	22.9	5.6	-3.0
O=S(=O)(Cc1noc(-c2ccc(Cl)cc2)n1)Cc1ccco1	5.6	83.0*	3.4	15.1	27.0	0.6	3.2
Oc1ccc(-c2cn3ccccc3n2)cc1	1.1	152.9*	-2.4	0.2	-1.1	4.7	1.9
COc1cc(OC)cc(-c2c(-c3cccs3)c3cc(-c4ccc(OCc5ccccc5)cc4)ccc3n2C)c1	4.4	52.0*	-6.6	-11.4	-0.3	-0.2	-1.2
CSc1ccc(/C=C(/NC(=O)c2ccc(C)cc2)C(=O)Nc2cccc(C)c2)cc1	1.3	54.7*	1.0	-2.7	0.0	0.1	2.4
COc1ccc(CNC(=O)c2cccc3c(-c4cnn(C)c4)coc23)cc1OC	0.5	2.2	6.4	·	0.4	·	·
Cc1ccc2nc(N/N=C\c3ccc([N+](=O)[O-])o3)nc(-c3ccccc3)c2c1	4.7	14.6	-33.3	38.0	7.9	·	·
O=C(Nc1ccc(Cl)cc1)c1csc(COCCO)n1	-3.7	-2.9	-2.3	·	-0.6	·	·
Cc1ccc(N=Cc2c(O)[nH]c3ccccc23)c([N+](=O)[O-])c1	0.6	59.0*	-19.4	-4.5	10.2	2.5	2.1
O=C(NCCNC(=O)c1ccc(F)cc1)c1ccc(F)cc1	0.3	2.6	6.9	-6.2	-1.2	·	·
Cc1cccc(NC(=O)/C(=C\c2ccc([N+](=O)[O-])o2)NC(=O)c2ccc(Cl)cc2)c1	6.7	85.3*	-13.3	45.1	8.8	-1.1	2.8
COc1ccc2c3c(cccc13)C(=O)CC2	-91.6	127.5*	-48.2	-12.1	22.8	22.8	36.9*
CCN1CCc2nc(NC(=O)C(c3ccccc3)c3ccccc3)sc2C1	0.0	62.6*	-16.2	3.6	1.9	1.2	3.6
Cc1ccc(/C=c2\sc3nc(-c4ccco4)nn3c2=O)o1	71.6*	104.9*	44.2*	81.3*	60.8*	0.0	-0.7
O=C(O)c1cc(S(=O)(=O)O)ccc1O	-2.0	1.8	1.2	-11.9	-1.6	·	·
Cc1ccccc1N(C)S(=O)(=O)c1nnc(NC(=O)c2ccco2)s1	1.3	53.6*	18.6	27.2	13.3	3.1	0.9
O=C(c1ccccc1)c1ccc(O)c(O)c1O	32.0	77.8*	20.1	66.3*	51.0*	7.2	-2.6
CC1(C)CC(N=c2cc(-c3ccccc3)oc3ccc(Cl)cc23)CC(C)(C)N1	-1.5	75.1*	-14.8	3.2	-0.1	32.9*	-6.3	DNMT1 interf DR=>99
SMILES	STEP block	DNMT1 block	SUMO1 PPI mod	Scp1 inh	LMPTP block	DNMT1 confirm	Beacon interf	others
C#CCOCCOCCOCCNc1nc(N2CCN(C(=O)CCCCCCCCCCNC(=O)[C@H](CCCCN)n3cc(C)nn3)CC2)nc(N2CCN(C(=O)CCCCCCCCCCNC(=O)[C@@H]([C@H](C)O)n3cc(C)nn3)CC2)n1	1.4	-70.7	-154.1	8.2	-2.6	·	·
CC(C)Nc1ncnc2c1ncn2[C@H]1CN(CCN2CCOCC2)C[C@@H](CO)O1	-1.5	0.3	-1.1	·	-0.4	·	·
COc1ccc(NC(=O)c2cc(-c3ccco3)nc3ccccc23)cc1S(=O)(=O)N1CCOCC1	3.3	63.5*	0.1	85.0*	21.4	20.7	0.0
NC(=O)COc1ccc2oc(-c3ccccc3)cc(=O)c2c1	-5.1	6.8	-2.5	-7.2	3.5	·	·
CCCNC(=O)C1(C)CCN(C(=O)c2cccc(C#N)c2)C1 (stereo not drawn)	1.3	5.1	-13.7	·	-0.8	·	·
O=C(C[C@H]1C[C@H](C(=O)N2CCCCC2)[C@@]2(CCc3ccccc3)c3[nH]c4ccc(Cl)cc4c3CCN2C1=O)NCCC1=CCCCC1	4.3	60.8*	4.1	1.3	0.8	5.7	0.8
O=C(NNC(=O)c1ccc(NC(=O)c2ccccc2)cc1)c1ccc(F)cc1	25.2	22.2	21.6	38.7	48.5	·	·
FC(F)(F)c1ccc(Oc2ccc(Cl)cc2Br)nc1	-4.1	3.5	-1.4	-8.9	-0.2	·	·
O=C(NCc1ccccc1OC(F)(F)F)C1CCC(=O)N(Cc2cccc(F)c2)C1 (stereo not drawn)	-3.4	-0.3	5.3	-10.2	-1.0	·	·
O=C(c1ccc2c(=O)n3c(nc2c1)CCCCC3)N1CCCCC1	-1.4	0.8	1.7	-6.2	-2.3	·	·
CCN(CC)C(=O)CC(c1cc(OC)c(OC)c(OC)c1)c1c(OC)cc(OC)c2c(-c3ccccc3)cc(=O)oc12 (stereo not drawn)	2.8	83.8*	-6.3	71.1*	17.5	8.2	5.7
CN(C(=O)COC(=O)c1cc(S(=O)(=O)N2CCOCC2)c(Cl)cc1Cl)C1CCS(=O)(=O)C1 (stereo not drawn)	3.2	-0.3	1.5	-3.1	0.5	·	·
CC(=O)c1c(C)oc2ccc(NS(=O)(=O)c3ccc(C)cc3)cc12	-0.2	3.1	-0.6	-3.8	2.6	·	·
COc1ccc(C(=O)N(c2c(C)cccc2C)C(COC(C)=O)COC(C)=O)cc1	·	·	27.1	·	-2.4	·	·
O=C(O)CCCCCN1C(=O)/C(=C/c2cn(-c3ccccc3)nc2-c2cccs2)SC1=S	1.0	83.1*	58.7*	38.9	1.9	46.5*	-0.9	DNMT1 interf DR=81.1*
Nc1ncnc2c1ncn2C1CCCC(CO)O1 (stereo not drawn)	-0.1	79.8*	5.2	-7.7	-1.5	0.8	-2.0
O=C(NC(=Nc1nc2ccccc2o1)NC(=O)c1ccccc1)c1ccccc1	1.2	29.2	-0.3	26.3	0.8	·	·
O=C(Oc1ccc2c(c1)OCO2)c1cc2c(s1)CCC2	6.7	100.2*	0.9	65.3*	52.3*	17.0	-1.2
Cc1noc(C)c1CCC(=O)NC1CCCN(Cc2ccc(CC(C)C)cc2)C1 (stereo not drawn)	-2.4	52.8*	0.7	-3.4	0.0	1.2	0.1
N#C/C(=C\c1ccccc1OCc1ccc(C(=O)O)cc1)C(=O)Nc1ccc(O)cc1	-3.6	3.0	6.6	-13.0	-0.6	·	·
